Test results from ChEMBL document CHEMBL4689842, “EUbOPEN Chemogenomics Library wave 1” (2021).

Test system: HEK-293T
Assay: Multiplex assay against HEK293T;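 as to Population Tubulin-Different-Phenotype (%): share of the cells with healthy nuclei that show this phenotype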
Assay type: toxicity, cell-based
Conditions: human
Procedure, shortened: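 Hoechst33342, BioTracker Green Microtubule Cytoskeleton Dye, MitoTracker Red and Annexin V Alexa Fluor 680 were added to live cells at seeding, and imaging on a CQ1 microscope at 37°C and 5% CO2 followed compound addition. Gating by CellPathfinder machine learning separated cells into Hoechst high-intensity objects or normal cells, then normal cells into healthy, pyknosed or fragmented nuclei, then pyknosed cells into mitotic or apoptotic. Per cents of healthy-nucleus cells are reported for the tubulin, mitochondrial-mass and membrane-permeability phenotypes.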

[1] = 12 h, 1 µM, compound concentration 1 uM, replicate 1
[2] = 12 h, 1 µM, compound concentration 1 uM, replicate 2
[3] = 12 h, 10 µM, compound concentration 10 uM, replicate 1
[4] = 12 h, 10 µM, compound concentration 10 uM, replicate 2
[5] = 24 h, 1 µM, compound concentration 1 uM, replicate 1
[6] = 24 h, 1 µM, compound concentration 1 uM, replicate 2
[7] = 24 h, 10 µM, compound concentration 10 uM, replicate 1
[8] = 24 h, 10 µM, compound concentration 10 uM, replicate 2
[9] = 48 h, 1 µM, compound concentration 1 uM, replicate 1
[10] = 48 h, 1 µM, compound concentration 1 uM, replicate 2
[11] = 48 h, 10 µM, compound concentration 10 uM, replicate 1
[12] = 48 h, 10 µM, compound concentration 10 uM, replicate 2

S=C(NCCCc1c[nH]cn1)NCCCN(Cc1ccc(Cl)c(Cl)c1)c1ccc(Br)cn1
Population Apoptotic (%) [1]: 47%
Population Fragmented Nuclei (%) [1]: 8%
Population Healthy Nuclei (%) [1]: 41%
Population Hoechst High Intensity Objects (%) [1]: 11%
Population Membrane Permeable-Phenotype (%) [1]: 4%
Population Mitochondria Different-Phenotype (%) [1]: 83%
Population Mitotic Cells (%) [1]: 52%
Population Normal (%) [1]: 88%
Population Pyknosed Nuclei (%) [1]: 49%
Population Tubulin-Different-Phenotype (%) [1]: 67%
Total Cell Count [1]: 310
Population Apoptotic (%) [2]: 19%
Population Fragmented Nuclei (%) [2]: 5%
Population Healthy Nuclei (%) [2]: 44%
Population Hoechst High Intensity Objects (%) [2]: 3%
Population Membrane Permeable-Phenotype (%) [2]: 22%
Population Mitochondria Different-Phenotype (%) [2]: 29%
Population Mitotic Cells (%) [2]: 80%
Population Normal (%) [2]: 96%
Population Pyknosed Nuclei (%) [2]: 50%
Population Tubulin-Different-Phenotype (%) [2]: 54%
Total Cell Count [2]: 240
Population Apoptotic (%) [3]: 88%
Population Fragmented Nuclei (%) [3]: 6%
Population Healthy Nuclei (%) [3]: 2%
Population Hoechst High Intensity Objects (%) [3]: 13%
Population Membrane Permeable-Phenotype (%) [3]: 22%
Population Mitochondria Different-Phenotype (%) [3]: 66%
Population Mitotic Cells (%) [3]: 11%
Population Normal (%) [3]: 86%
Population Tubulin-Different-Phenotype (%) [3]: 77%
Total Cell Count [3]: 356
Population Apoptotic (%) [4]: 84%
Population Fragmented Nuclei (%) [4]: 5%
Population Healthy Nuclei (%) [4]: 3%
Population Hoechst High Intensity Objects (%) [4]: 6%
Population Membrane Permeable-Phenotype (%) [4]: 37%
Population Mitochondria Different-Phenotype (%) [4]: 50%
Population Mitotic Cells (%) [4]: 15%
Population Normal (%) [4]: 93%
Population Pyknosed Nuclei (%) [4]: 90%
Population Tubulin-Different-Phenotype (%) [4]: 100%
Total Cell Count [4]: 220
Population Apoptotic (%) [5]: 61%
Population Fragmented Nuclei (%) [5]: 13%
Population Healthy Nuclei (%) [5]: 31%
Population Hoechst High Intensity Objects (%) [5]: 15%
Population Membrane Permeable-Phenotype (%) [5]: 8%
Population Mitochondria Different-Phenotype (%) [5]: 73%
Population Mitotic Cells (%) [5]: 38%
Population Normal (%) [5]: 84%
Population Tubulin-Different-Phenotype (%) [5]: 73%
Total Cell Count [5]: 308
Population Apoptotic (%) [6]: 20%
Population Fragmented Nuclei (%) [6]: 4%
Population Healthy Nuclei (%) [6]: 40%
Population Hoechst High Intensity Objects (%) [6]: 6%
Population Membrane Permeable-Phenotype (%) [6]: 28%
Population Mitochondria Different-Phenotype (%) [6]: 17%
Population Mitotic Cells (%) [6]: 79%
Population Normal (%) [6]: 93%
Population Pyknosed Nuclei (%) [6]: 54%
Population Tubulin-Different-Phenotype (%) [6]: 52%
Total Cell Count [6]: 239
Population Apoptotic (%) [7]: 82%
Population Fragmented Nuclei (%) [7]: 8%
Population Healthy Nuclei (%) [7]: 2%
Population Hoechst High Intensity Objects (%) [7]: 14%
Population Mitochondria Different-Phenotype (%) [7]: 85%
Population Mitotic Cells (%) [7]: 17%
Population Normal (%) [7]: 85%
Population Pyknosed Nuclei (%) [7]: 89%
Total Cell Count [7]: 366
Population Apoptotic (%) [8]: 81%
Population Fragmented Nuclei (%) [8]: 7%
Population Healthy Nuclei (%) [8]: 4%
Population Hoechst High Intensity Objects (%) [8]: 12%
Population Membrane Permeable-Phenotype (%) [8]: 0%
Population Mitochondria Different-Phenotype (%) [8]: 22%
Population Mitotic Cells (%) [8]: 18%
Population Normal (%) [8]: 87%
Population Pyknosed Nuclei (%) [8]: 87%
Population Tubulin-Different-Phenotype (%) [8]: 100%
Total Cell Count [8]: 231
Population Apoptotic (%) [9]: 49%
Population Fragmented Nuclei (%) [9]: 19%
Population Healthy Nuclei (%) [9]: 4%
Population Hoechst High Intensity Objects (%) [9]: 23%
Population Membrane Permeable-Phenotype (%) [9]: 41%
Population Mitochondria Different-Phenotype (%) [9]: 50%
Population Mitotic Cells (%) [9]: 50%
Population Normal (%) [9]: 76%
Population Pyknosed Nuclei (%) [9]: 75%
Population Tubulin-Different-Phenotype (%) [9]: 83%
Total Cell Count [9]: 320
Population Apoptotic (%) [10]: 35%
Population Fragmented Nuclei (%) [10]: 5%
Population Healthy Nuclei (%) [10]: 26%
Population Hoechst High Intensity Objects (%) [10]: 13%
Population Membrane Permeable-Phenotype (%) [10]: 33%
Population Mitochondria Different-Phenotype (%) [10]: 20%
Population Mitotic Cells (%) [10]: 64%
Population Normal (%) [10]: 86%
Population Pyknosed Nuclei (%) [10]: 67%
Population Tubulin-Different-Phenotype (%) [10]: 53%
Total Cell Count [10]: 234
Population Apoptotic (%) [11]: 71%
Population Fragmented Nuclei (%) [11]: 11%
Population Healthy Nuclei (%) [11]: 0%
Population Hoechst High Intensity Objects (%) [11]: 17%
Population Membrane Permeable-Phenotype (%) [11]: 0%
Population Mitochondria Different-Phenotype (%) [11]: 100%
Population Mitotic Cells (%) [11]: 28%
Population Normal (%) [11]: 82%
Population Pyknosed Nuclei (%) [11]: 87%
Total Cell Count [11]: 369
Population Apoptotic (%) [12]: 87%
Population Fragmented Nuclei (%) [12]: 15%
Population Healthy Nuclei (%) [12]: 9%
Population Hoechst High Intensity Objects (%) [12]: 9%
Population Membrane Permeable-Phenotype (%) [12]: 5%
Population Mitochondria Different-Phenotype (%) [12]: 75%
Population Mitotic Cells (%) [12]: 12%
Population Normal (%) [12]: 90%
Population Pyknosed Nuclei (%) [12]: 74%
Population Tubulin-Different-Phenotype (%) [12]: 100%
Total Cell Count [12]: 230

Cc1cn(-c2cc(NC(=O)c3ccc(C)c(Nc4nccc(-c5cccnc5)n4)c3)cc(C(F)(F)F)c2)cn1 [NILOTINIB]
Population Apoptotic (%) [1]: 65%
Population Fragmented Nuclei (%) [1]: 10%
Population Hoechst High Intensity Objects (%) [1]: 17%
Population Membrane Permeable-Phenotype (%) [1]: 2%
Population Mitochondria Different-Phenotype (%) [1]: 92%
Population Mitotic Cells (%) [1]: 34%
Population Normal (%) [1]: 82%
Population Pyknosed Nuclei (%) [1]: 51%
Population Tubulin-Different-Phenotype (%) [1]: 98%
Total Cell Count [1]: 215
Population Apoptotic (%) [2]: 21%
Population Fragmented Nuclei (%) [2]: 7%
Population Healthy Nuclei (%) [2]: 37%
Population Hoechst High Intensity Objects (%) [2]: 6%
Population Membrane Permeable-Phenotype (%) [2]: 10%
Population Mitochondria Different-Phenotype (%) [2]: 10%
Population Mitotic Cells (%) [2]: 78%
Population Normal (%) [2]: 93%
Population Pyknosed Nuclei (%) [2]: 55%
Population Tubulin-Different-Phenotype (%) [2]: 15%
Total Cell Count [2]: 164
Population Apoptotic (%) [3]: 91%
Population Fragmented Nuclei (%) [3]: 54%
Population Healthy Nuclei (%) [3]: 12%
Population Hoechst High Intensity Objects (%) [3]: 48%
Population Membrane Permeable-Phenotype (%) [3]: 6%
Population Mitochondria Different-Phenotype (%) [3]: 61%
Population Mitotic Cells (%) [3]: 8%
Population Normal (%) [3]: 51%
Population Pyknosed Nuclei (%) [3]: 32%
Population Tubulin-Different-Phenotype (%) [3]: 59%
Total Cell Count [3]: 738
Population Apoptotic (%) [4]: 38%
Population Fragmented Nuclei (%) [4]: 9%
Population Healthy Nuclei (%) [4]: 32%
Population Hoechst High Intensity Objects (%) [4]: 3%
Population Membrane Permeable-Phenotype (%) [4]: 3%
Population Mitochondria Different-Phenotype (%) [4]: 71%
Population Mitotic Cells (%) [4]: 62%
Population Normal (%) [4]: 96%
Population Pyknosed Nuclei (%) [4]: 57%
Population Tubulin-Different-Phenotype (%) [4]: 80%
Total Cell Count [4]: 179
Population Apoptotic (%) [5]: 69%
Population Fragmented Nuclei (%) [5]: 14%
Population Healthy Nuclei (%) [5]: 39%
Population Hoechst High Intensity Objects (%) [5]: 15%
Population Membrane Permeable-Phenotype (%) [5]: 1%
Population Mitochondria Different-Phenotype (%) [5]: 98%
Population Mitotic Cells (%) [5]: 30%
Population Normal (%) [5]: 84%
Population Pyknosed Nuclei (%) [5]: 46%
Population Tubulin-Different-Phenotype (%) [5]: 94%
Total Cell Count [5]: 213
Population Apoptotic (%) [6]: 18%
Population Fragmented Nuclei (%) [6]: 7%
Population Healthy Nuclei (%) [6]: 56%
Population Hoechst High Intensity Objects (%) [6]: 4%
Population Membrane Permeable-Phenotype (%) [6]: 8%
Population Mitochondria Different-Phenotype (%) [6]: 23%
Population Mitotic Cells (%) [6]: 81%
Population Normal (%) [6]: 95%
Population Pyknosed Nuclei (%) [6]: 35%
Population Tubulin-Different-Phenotype (%) [6]: 38%
Total Cell Count [6]: 212
Population Apoptotic (%) [7]: 87%
Population Fragmented Nuclei (%) [7]: 64%
Population Healthy Nuclei (%) [7]: 11%
Population Hoechst High Intensity Objects (%) [7]: 50%
Population Membrane Permeable-Phenotype (%) [7]: 1%
Population Mitochondria Different-Phenotype (%) [7]: 50%
Population Mitotic Cells (%) [7]: 12%
Population Normal (%) [7]: 49%
Population Pyknosed Nuclei (%) [7]: 24%
Population Tubulin-Different-Phenotype (%) [7]: 51%
Total Cell Count [7]: 958
Population Apoptotic (%) [8]: 41%
Population Fragmented Nuclei (%) [8]: 5%
Population Healthy Nuclei (%) [8]: 57%
Population Hoechst High Intensity Objects (%) [8]: 2%
Population Membrane Permeable-Phenotype (%) [8]: 5%
Population Mitochondria Different-Phenotype (%) [8]: 68%
Population Mitotic Cells (%) [8]: 58%
Population Normal (%) [8]: 97%
Population Pyknosed Nuclei (%) [8]: 36%
Population Tubulin-Different-Phenotype (%) [8]: 85%
Total Cell Count [8]: 209
Population Apoptotic (%) [9]: 64%
Population Fragmented Nuclei (%) [9]: 17%
Population Healthy Nuclei (%) [9]: 31%
Population Hoechst High Intensity Objects (%) [9]: 19%
Population Membrane Permeable-Phenotype (%) [9]: 1%
Population Mitochondria Different-Phenotype (%) [9]: 88%
Population Mitotic Cells (%) [9]: 36%
Population Normal (%) [9]: 80%
Population Pyknosed Nuclei (%) [9]: 50%
Population Tubulin-Different-Phenotype (%) [9]: 85%
Total Cell Count [9]: 244
Population Apoptotic (%) [10]: 16%
Population Fragmented Nuclei (%) [10]: 4%
Population Healthy Nuclei (%) [10]: 80%
Population Hoechst High Intensity Objects (%) [10]: 3%
Population Membrane Permeable-Phenotype (%) [10]: 9%
Population Mitochondria Different-Phenotype (%) [10]: 9%
Population Mitotic Cells (%) [10]: 83%
Population Normal (%) [10]: 96%
Population Pyknosed Nuclei (%) [10]: 14%
Population Tubulin-Different-Phenotype (%) [10]: 38%
Total Cell Count [10]: 337
Population Apoptotic (%) [11]: 84%
Population Fragmented Nuclei (%) [11]: 64%
Population Healthy Nuclei (%) [11]: 14%
Population Hoechst High Intensity Objects (%) [11]: 52%
Population Membrane Permeable-Phenotype (%) [11]: 0%
Population Mitochondria Different-Phenotype (%) [11]: 34%
Population Mitotic Cells (%) [11]: 15%
Population Normal (%) [11]: 47%
Population Pyknosed Nuclei (%) [11]: 20%
Population Tubulin-Different-Phenotype (%) [11]: 32%
Total Cell Count [11]: 1138
Population Apoptotic (%) [12]: 41%
Population Fragmented Nuclei (%) [12]: 7%
Population Healthy Nuclei (%) [12]: 69%
Population Hoechst High Intensity Objects (%) [12]: 1%
Population Membrane Permeable-Phenotype (%) [12]: 1%
Population Mitochondria Different-Phenotype (%) [12]: 61%
Population Mitotic Cells (%) [12]: 58%
Population Normal (%) [12]: 98%
Population Pyknosed Nuclei (%) [12]: 23%
Population Tubulin-Different-Phenotype (%) [12]: 84%
Total Cell Count [12]: 290
